Measured values as given in the M2OR odorant receptor database.

What was measured:
Conditions in all cases: stereoisomer not certain
OR5P3 (Homo sapiens) = biological target: T1, OR5P3 (Homo sapiens) (UniProt Q8WZ94)
T1 sequence (whole entry): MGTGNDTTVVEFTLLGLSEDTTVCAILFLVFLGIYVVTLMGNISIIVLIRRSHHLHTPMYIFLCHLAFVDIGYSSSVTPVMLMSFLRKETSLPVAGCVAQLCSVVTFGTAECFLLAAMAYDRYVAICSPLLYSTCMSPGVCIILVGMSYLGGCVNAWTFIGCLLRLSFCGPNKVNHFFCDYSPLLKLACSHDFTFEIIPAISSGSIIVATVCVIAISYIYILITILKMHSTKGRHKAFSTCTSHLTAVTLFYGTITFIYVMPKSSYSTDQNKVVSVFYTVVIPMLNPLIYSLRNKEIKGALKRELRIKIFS
In short: (§1)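 Whether a receptor–molecule pair is responsive (active) rests on the original authors' judgment that its measured signal was statistically different from baseline. Pairs without that judgment are non-responsive (inactive). Sources used varied assay methods, commonly transient luciferase assays in mammalian cell lines.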

OR5P3 L301R = tested on: OR5P3 L301R
In short: as §1

OR5R1 C122R S128G F184L = tested on: OR5R1 C122R S128G F184L
In short: as §1

OR5T1 (Homo sapiens) = OR5T1 (Homo sapiens) (UniProt Q8NG75)
In short: as §1

OR5T2 (Homo sapiens) = OR5T2 (Homo sapiens) (UniProt Q8NGG2)
In short: as §1

OR5T2 S4G = tested on: OR5T2 S4G
In short: as §1

OR5T3 (Homo sapiens) = OR5T3 (Homo sapiens) (UniProt Q8NGG3)
In short: as §1

OR5V1 (Homo sapiens) = OR5V1 (Homo sapiens) (UniProt Q9UGF6)
In short: as §1

OR5W2 (Homo sapiens) = OR5W2 (Homo sapiens) (UniProt Q8NH69)
In short: as §1

OR5W2 R189C = tested on: OR5W2 R189C
In short: as §1

OR6A2 (Homo sapiens) = OR6A2 (Homo sapiens) (UniProt O95222)
In short: as §1

OR6A2 I50V = tested on: OR6A2 I50V
In short: as §1

OR6B1 (Homo sapiens) = OR6B1 (Homo sapiens) (UniProt O95007)
In short: as §1

OR6B2 (Homo sapiens) = OR6B2 (Homo sapiens) (UniProt Q6IFH4)
In short: as §1

OR6B2 R122C C179R = tested on: OR6B2 R122C C179R
In short: as §1

OR6B3 (Homo sapiens) = OR6B3 (Homo sapiens) (UniProt Q8NGW1)
In short: as §1

OR6B3 T48I R131C = tested on: OR6B3 T48I R131C
In short: as §1

OR6C1 (Homo sapiens) = OR6C1 (Homo sapiens) (UniProt Q96RD1)
In short: as §1

OR6C1 C130Y H165D V246I = tested on: OR6C1 C130Y H165D V246I
In short: as §1

OR6C2 (Homo sapiens) = OR6C2 (Homo sapiens) (UniProt Q9NZP2)
In short: as §1

Measured: odorant receptor agonist call;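 note: active if original authors judged signal statistically different from baseline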

Sequence of OR6C2 (Homo sapiens) (Q9NZP2 whole entry): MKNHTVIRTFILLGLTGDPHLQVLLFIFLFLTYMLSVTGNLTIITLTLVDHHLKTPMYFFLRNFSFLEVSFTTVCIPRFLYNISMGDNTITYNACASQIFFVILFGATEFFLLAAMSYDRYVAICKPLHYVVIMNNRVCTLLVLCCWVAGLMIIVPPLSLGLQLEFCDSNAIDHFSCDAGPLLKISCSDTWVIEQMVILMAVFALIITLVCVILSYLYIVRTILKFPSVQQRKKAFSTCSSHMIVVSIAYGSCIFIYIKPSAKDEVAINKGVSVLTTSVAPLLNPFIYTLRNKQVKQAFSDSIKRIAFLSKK
Sequence of OR5V1 (Homo sapiens) (Q9UGF6 whole entry): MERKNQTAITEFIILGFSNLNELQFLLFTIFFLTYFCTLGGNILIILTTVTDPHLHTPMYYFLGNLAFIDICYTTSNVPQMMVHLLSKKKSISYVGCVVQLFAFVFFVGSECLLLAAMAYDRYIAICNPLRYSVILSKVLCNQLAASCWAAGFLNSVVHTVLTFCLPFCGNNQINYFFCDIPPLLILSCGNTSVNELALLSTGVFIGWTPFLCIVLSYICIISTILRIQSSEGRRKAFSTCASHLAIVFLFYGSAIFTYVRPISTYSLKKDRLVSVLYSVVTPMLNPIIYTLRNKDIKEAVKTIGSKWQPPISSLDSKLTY
Sequence of OR6B3 (Homo sapiens) (Q8NGW1 whole entry): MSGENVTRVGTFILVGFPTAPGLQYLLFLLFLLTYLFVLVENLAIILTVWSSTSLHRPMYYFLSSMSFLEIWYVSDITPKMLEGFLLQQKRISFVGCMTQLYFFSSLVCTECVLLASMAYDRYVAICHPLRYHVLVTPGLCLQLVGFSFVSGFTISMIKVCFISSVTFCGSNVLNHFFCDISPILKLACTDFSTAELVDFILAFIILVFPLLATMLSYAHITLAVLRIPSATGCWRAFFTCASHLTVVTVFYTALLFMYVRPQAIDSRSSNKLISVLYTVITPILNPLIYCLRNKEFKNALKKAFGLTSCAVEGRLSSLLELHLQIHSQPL
Sequence of OR6A2 (Homo sapiens) (O95222 whole entry): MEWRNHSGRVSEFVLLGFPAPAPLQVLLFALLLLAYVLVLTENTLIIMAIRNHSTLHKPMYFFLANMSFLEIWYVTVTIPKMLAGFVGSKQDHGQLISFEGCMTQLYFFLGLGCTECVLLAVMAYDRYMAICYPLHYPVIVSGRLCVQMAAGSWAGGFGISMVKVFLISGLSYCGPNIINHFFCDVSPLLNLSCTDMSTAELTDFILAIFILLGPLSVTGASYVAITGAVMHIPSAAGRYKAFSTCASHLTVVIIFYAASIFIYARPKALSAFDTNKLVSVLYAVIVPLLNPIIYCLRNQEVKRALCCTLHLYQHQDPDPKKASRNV
Sequence of OR6C1 (Homo sapiens) (Q96RD1 whole entry): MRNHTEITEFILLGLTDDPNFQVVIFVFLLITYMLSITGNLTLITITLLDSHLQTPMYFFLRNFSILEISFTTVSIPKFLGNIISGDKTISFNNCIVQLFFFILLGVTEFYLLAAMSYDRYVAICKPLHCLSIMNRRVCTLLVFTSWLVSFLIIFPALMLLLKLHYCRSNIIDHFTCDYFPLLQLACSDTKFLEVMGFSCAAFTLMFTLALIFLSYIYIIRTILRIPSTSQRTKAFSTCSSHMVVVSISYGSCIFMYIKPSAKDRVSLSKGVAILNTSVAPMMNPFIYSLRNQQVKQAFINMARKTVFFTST
Sequence of OR5T1 (Homo sapiens) (Q8NG75 whole entry): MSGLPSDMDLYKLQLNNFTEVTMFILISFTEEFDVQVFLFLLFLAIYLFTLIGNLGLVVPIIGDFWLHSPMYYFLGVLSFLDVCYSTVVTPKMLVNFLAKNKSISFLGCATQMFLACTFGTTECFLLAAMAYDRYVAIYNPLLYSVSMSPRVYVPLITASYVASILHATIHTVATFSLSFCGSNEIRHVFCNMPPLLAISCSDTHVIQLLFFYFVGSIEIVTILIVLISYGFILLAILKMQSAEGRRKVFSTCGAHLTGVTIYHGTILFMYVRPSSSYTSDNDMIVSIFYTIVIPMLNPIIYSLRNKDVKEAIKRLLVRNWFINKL
Sequence of OR5T3 (Homo sapiens) (Q8NGG3 whole entry): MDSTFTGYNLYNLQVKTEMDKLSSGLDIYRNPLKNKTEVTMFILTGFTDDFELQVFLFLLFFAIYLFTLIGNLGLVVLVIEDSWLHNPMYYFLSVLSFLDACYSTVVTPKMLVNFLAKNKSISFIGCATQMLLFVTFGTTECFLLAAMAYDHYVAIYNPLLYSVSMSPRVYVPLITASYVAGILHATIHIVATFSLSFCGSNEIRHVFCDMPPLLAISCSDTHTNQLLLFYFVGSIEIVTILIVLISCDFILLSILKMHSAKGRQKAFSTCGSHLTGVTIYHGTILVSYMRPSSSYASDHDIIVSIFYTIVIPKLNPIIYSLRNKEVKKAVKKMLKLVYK
Sequence of OR6B2 (Homo sapiens) (Q6IFH4 whole entry): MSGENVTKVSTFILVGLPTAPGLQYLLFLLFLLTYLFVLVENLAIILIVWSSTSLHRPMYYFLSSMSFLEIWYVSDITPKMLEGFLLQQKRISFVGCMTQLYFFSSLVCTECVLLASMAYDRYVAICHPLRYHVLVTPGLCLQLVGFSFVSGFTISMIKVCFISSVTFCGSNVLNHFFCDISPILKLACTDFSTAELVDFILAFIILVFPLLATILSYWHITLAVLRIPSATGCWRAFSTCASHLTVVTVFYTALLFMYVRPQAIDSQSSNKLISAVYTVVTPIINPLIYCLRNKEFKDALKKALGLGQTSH
Sequence of OR6B1 (Homo sapiens) (O95007 whole entry): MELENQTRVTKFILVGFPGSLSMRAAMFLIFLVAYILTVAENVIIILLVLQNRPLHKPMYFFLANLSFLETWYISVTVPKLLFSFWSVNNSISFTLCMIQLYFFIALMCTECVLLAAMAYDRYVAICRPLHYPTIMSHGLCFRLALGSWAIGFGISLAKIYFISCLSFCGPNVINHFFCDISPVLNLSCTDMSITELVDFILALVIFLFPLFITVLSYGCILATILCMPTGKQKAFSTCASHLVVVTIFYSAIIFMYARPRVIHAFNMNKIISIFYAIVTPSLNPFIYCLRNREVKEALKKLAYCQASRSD
Sequence of OR5W2 (Homo sapiens) (Q8NH69 whole entry): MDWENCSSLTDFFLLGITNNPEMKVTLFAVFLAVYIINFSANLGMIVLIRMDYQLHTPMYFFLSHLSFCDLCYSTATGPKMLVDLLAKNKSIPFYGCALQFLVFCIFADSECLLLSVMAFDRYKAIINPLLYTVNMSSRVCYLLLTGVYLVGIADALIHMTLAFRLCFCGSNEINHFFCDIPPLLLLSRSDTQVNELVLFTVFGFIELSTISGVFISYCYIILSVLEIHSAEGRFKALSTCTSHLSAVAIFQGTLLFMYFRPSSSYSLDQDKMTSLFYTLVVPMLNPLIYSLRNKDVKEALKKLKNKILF
Sequence of OR5T2 (Homo sapiens) (Q8NGG2 whole entry): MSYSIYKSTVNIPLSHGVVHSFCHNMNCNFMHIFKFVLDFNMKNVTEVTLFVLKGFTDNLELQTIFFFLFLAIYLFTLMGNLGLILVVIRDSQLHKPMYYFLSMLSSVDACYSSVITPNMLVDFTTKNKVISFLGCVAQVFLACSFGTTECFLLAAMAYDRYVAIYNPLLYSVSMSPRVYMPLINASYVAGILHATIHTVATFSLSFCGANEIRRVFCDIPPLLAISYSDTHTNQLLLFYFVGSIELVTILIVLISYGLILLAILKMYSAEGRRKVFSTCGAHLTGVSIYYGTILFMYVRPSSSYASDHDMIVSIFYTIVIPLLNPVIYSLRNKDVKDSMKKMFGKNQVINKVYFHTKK
Sequence of OR5W2 R189C (as listed by the source, stated change not applied): as the sequence (Q8NH69 whole entry) above, with R189C counted along it
Sequence of OR5T2 S4G (as listed by the source): as the sequence (Q8NGG2 whole entry) above, with S4G counted along it
Sequence of OR5P3 L301R (as listed by the source, stated change not applied): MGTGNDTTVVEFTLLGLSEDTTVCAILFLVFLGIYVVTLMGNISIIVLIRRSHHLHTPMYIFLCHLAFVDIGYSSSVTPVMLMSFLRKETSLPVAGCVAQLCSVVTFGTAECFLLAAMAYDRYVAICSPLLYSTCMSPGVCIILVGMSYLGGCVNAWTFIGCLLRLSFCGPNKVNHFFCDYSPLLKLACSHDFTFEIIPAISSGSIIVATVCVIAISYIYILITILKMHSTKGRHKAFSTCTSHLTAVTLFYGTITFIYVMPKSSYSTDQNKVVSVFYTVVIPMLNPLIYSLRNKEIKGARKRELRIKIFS
Sequence of OR6A2 I50V (as listed by the source, stated change not applied): as the sequence (O95222 whole entry) above, with I50V counted along it

CCC1CCC(=O)O1 (stereo not given)
inactive: OR5P3 (Homo sapiens)

C=CCOC(=O)Cc1ccccc1
inactive: OR5P3 (Homo sapiens) | OR5P3 L301R | OR5R1 C122R S128G F184L | OR5T1 (Homo sapiens) | OR5T2 (Homo sapiens) | OR5T2 S4G | OR5T3 (Homo sapiens) | OR5V1 (Homo sapiens) | OR5W2 (Homo sapiens) | OR5W2 R189C | OR6A2 (Homo sapiens) | OR6A2 I50V | OR6B1 (Homo sapiens) | OR6B2 (Homo sapiens) | OR6B2 R122C C179R | OR6B3 (Homo sapiens) | OR6B3 T48I R131C | OR6C1 (Homo sapiens) | OR6C1 C130Y H165D V246I | OR6C2 (Homo sapiens)

Cc1c([N+](=O)[O-])c(C)c([N+](=O)[O-])c(C(C)(C)C)c1[N+](=O)[O-]
inactive: OR5P3 (Homo sapiens) | OR5T1 (Homo sapiens) | OR5T2 (Homo sapiens) | OR5T3 (Homo sapiens) | OR5V1 (Homo sapiens) | OR5W2 (Homo sapiens) | OR6A2 (Homo sapiens) | OR6B1 (Homo sapiens) | OR6B2 (Homo sapiens) | OR6B3 (Homo sapiens) | OR6C1 (Homo sapiens) | OR6C2 (Homo sapiens)

C=CCc1ccccc1
inactive: OR5P3 (Homo sapiens)

O=c1cc(O)c2ccccc2o1
inactive: OR5P3 (Homo sapiens)
